Data: ChEMBL document CHEMBL3102784, “Salicylanilide diethyl phosphates: synthesis, antimicrobial activity and cytotoxicity” (Bioorg Med Chem, 2014)
Values after ≈ are worked out from the molar mass of the structure shown. Active and inactive are the calls of the source. No cut-off for these calls is given here.

Assays:
Mycobacterium avium [1] = test: Antimycobacterial activity against isoniazid, rifampicin, ethambutol and ofloxacin-resistant Mycobacterium avium My 330/88 after 21 days; format: functional; details: My 330/88, 504 h
In short: (§1)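 Micromethod MIC in Šula's semisynthetic medium at 37 °C. Compounds added in DMSO at 1000 down to 0.032 µmol/L. Isoniazid standard in sterile water at 0.5–250 µmol/L. Inocula: H37Rv 10^3, M. avium 10^5, M. kansasii 10^4. Read at 14 and 21 d, plus 7 d for M. kansasii.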

Mycobacterium avium [2] = test: Antimycobacterial activity against isoniazid, rifampicin, ethambutol and ofloxacin-resistant Mycobacterium avium My 330/88 after 14 days; format: functional; details: My 330/88, 336 h; in short: as §1
[3] = system: Mycobacterium tuberculosis; test: Antimycobacterial activity against Mycobacterium tuberculosis H37Rv My 331/88 after 21 days; format: functional; details: H37Rv My 331/88, 504 h; in short: as §1
[4] = system: Mycobacterium tuberculosis; test: Antimycobacterial activity against Mycobacterium tuberculosis H37Rv My 331/88 after 14 days; format: functional; details: H37Rv My 331/88, 336 h; in short: as §1
[5] = system: Trichophyton mentagrophytes; test: Antifungal activity against Trichophyton mentagrophytes 445 after 120 hrs by broth microdilution method; format: functional; details: Trichophyton mentagrophytes, 445, 120 h
In short: (§2)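 Filamentous dermatophyte tested by broth microdilution in RPMI 1640 with glutamine, fluconazole as reference. Value expressed as IC50 relative to growth control. Read at 72 and 120 h.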

[6] = system: Trichophyton mentagrophytes; test: Antifungal activity against Trichophyton mentagrophytes 445 after 72 hrs by broth microdilution method; format: functional; details: Trichophyton mentagrophytes, 445, 72 h; in short: as §2
Lichtheimia corymbifera [7] = test: Antifungal activity against Absidia corymbifera 272 after 48 hrs by broth microdilution method; format: functional; details: Lichtheimia corymbifera, 272, 48 h
In short: (§3)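 Broth microdilution in RPMI 1640 with glutamine, fluconazole as reference. For yeasts, MIC is ≥80% growth reduction (IC80) versus control. For filamentous fungi, the value is expressed as IC50. Readings at 24 and 48 h.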

Lichtheimia corymbifera [8] = test: Antifungal activity against Absidia corymbifera 272 after 24 hrs by broth microdilution method; format: functional; details: Lichtheimia corymbifera, 272, 24 h; in short: as §3
Aspergillus fumigatus [9] = test: Antifungal activity against Aspergillus fumigatus 231 after 48 hrs by broth microdilution method; format: functional; details: Aspergillus fumigatus, 231, 48 h; in short: as §3
Aspergillus fumigatus [10] = test: Antifungal activity against Aspergillus fumigatus 231 after 24 hrs by broth microdilution method; format: functional; details: Aspergillus fumigatus, 231, 24 h; in short: as §3
Trichosporon asahii [11] = test: Antifungal activity against Trichosporon asahii 1188 after 48 hrs by broth microdilution method; format: functional; details: Trichosporon asahii, 1188, 48 h; in short: as §3
Trichosporon asahii [12] = test: Antifungal activity against Trichosporon asahii 1188 after 24 hrs by broth microdilution method; format: functional; details: Trichosporon asahii, 1188, 24 h; in short: as §3
Pichia kudriavzevii [13] = test: Antifungal activity against Candida krusei E28 after 48 hrs by broth microdilution method; format: functional; details: E28, 48 h; in short: as §3
Pichia kudriavzevii [14] = test: Antifungal activity against Candida krusei E28 after 24 hrs by broth microdilution method; format: functional; details: E28, 24 h; in short: as §3
Candida albicans [15] = test: Antifungal activity against Candida albicans ATCC 44859 after 48 hrs by broth microdilution method; format: functional; details: ATCC 44859, 48 h; in short: as §3
Candida albicans [16] = test: Antifungal activity against Candida albicans ATCC 44859 after 24 hrs by broth microdilution method; format: functional; details: ATCC 44859, 24 h; in short: as §3
Nakaseomyces glabratus = test: Antifungal activity against Candida glabrata 20/I at 500 micromol/L after 24 to 48 hrs by broth microdilution method; format: functional, organism-based; in short: as §3
Candida tropicalis = test: Antifungal activity against Candida tropicalis 156 at 500 micromol/L after 24 to 48 hrs by broth microdilution method; format: functional, organism-based; in short: as §3
Pseudomonas aeruginosa = test: Antibacterial activity against Pseudomonas aeruginosa CCM 1961 at 500 micromol/L after 24 to 48 hrs by broth microdilution method; format: functional, organism-based
In short: (§4)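 Broth microdilution in Mueller–Hinton broth, compounds dissolved in DMSO, tested over a dilution series from 500 downward. MIC taken as ≥95% growth reduction (IC95) versus drug-free control. Benzylpenicillin comparator. Readings at 24 and 48 h.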

Klebsiella pneumoniae [17] = test: Antibacterial activity against ESBL-positive Klebsiella pneumoniae J 14368/08 at 500 micromol/L after 24 to 48 hrs by broth microdilution method; format: functional, organism-based; in short: as §4
Klebsiella pneumoniae [18] = test: Antibacterial activity against Klebsiella pneumoniae D 11750/08 at 500 micromol/L after 24 to 48 hrs by broth microdilution method; format: functional, organism-based; in short: as §4
Escherichia coli = test: Antibacterial activity against Escherichia coli CCM 4517 at 500 micromol/L after 24 to 48 hrs by broth microdilution method; format: functional, organism-based; in short: as §4
Enterococcus sp. = test: Antibacterial activity against Enterococcus sp. J 14365/08 at 500 micromol/L after 24 to 48 hrs by broth microdilution method; format: functional, organism-based; in short: as §4
[19] = system: Staphylococcus epidermidis; test: Antibacterial activity against Staphylococcus epidermidis H 6966/08 after 48 hrs by broth microdilution method; format: functional; details: H 6966/08, 48 h; in short: as §4
[20] = system: Staphylococcus epidermidis; test: Antibacterial activity against Staphylococcus epidermidis H 6966/08 after 24 hrs by broth microdilution method; format: functional; details: H 6966/08, 24 h; in short: as §4
Staphylococcus aureus [21] = test: Antibacterial activity against methicillin-resistant Staphylococcus aureus H 5996/08 after 48 hrs by broth microdilution method; format: functional; details: H 5996/08, 48 h; in short: as §4
Staphylococcus aureus [22] = test: Antibacterial activity against methicillin-resistant Staphylococcus aureus H 5996/08 after 24 hrs by broth microdilution method; format: functional; details: H 5996/08, 24 h; in short: as §4
Staphylococcus aureus [23] = test: Antibacterial activity against Staphylococcus aureus CCM 4516/08 after 48 hrs by broth microdilution method; format: functional; details: CCM 4516/08, 48 h; in short: as §4
Staphylococcus aureus [24] = test: Antibacterial activity against Staphylococcus aureus CCM 4516/08 after 24 hrs by broth microdilution method; format: functional; details: CCM 4516/08, 24 h; in short: as §4
Mycobacterium kansasii [25] = test: Antimycobacterial activity against Mycobacterium kansasii 6509/96 after 21 days; format: functional; details: 6509/96, 504 h; in short: as §1
Mycobacterium kansasii [26] = test: Antimycobacterial activity against Mycobacterium kansasii 6509/96 after 14 days; format: functional; details: 6509/96, 336 h; in short: as §1
Mycobacterium kansasii [27] = test: Antimycobacterial activity against Mycobacterium kansasii 6509/96 after 7 days; format: functional; details: 6509/96, 168 h; in short: as §1
Mycobacterium kansasii [28] = test: Antimycobacterial activity against Mycobacterium kansasii My 235/80 after 21 days; format: functional; details: My 235/80, 504 h; in short: as §1
Mycobacterium kansasii [29] = test: Antimycobacterial activity against Mycobacterium kansasii My 235/80 after 14 days; format: functional; details: My 235/80, 336 h; in short: as §1
HepG2 = test: Cytotoxicity against human HepG2 cells after 24 hrs by CellTiter assay; format: cell-based; details: HepG2, 24 h
In short: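 HepG2 cells (passage 27–33) in MEM with 10% FBS, L-glutamine and NEAA, seeded at 1×10^4 per well. Treated next day with compounds at 0.1–100 µM (or 0.1–25 µmol/L), triplicates, <1% DMSO, for 24 h at 37 °C, 5% CO2. MTS reagent added for 2 h, absorbance read at 490 nm. IC50 taken against untreated (100%) and 10% DMSO (0%) controls.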

Mycobacterium kansasii [30] = test: Antimycobacterial activity against Mycobacterium kansasii My 235/80 after 7 days; format: functional; details: My 235/80, 168 h; in short: as §1

CCOP(=O)(OCC)Oc1ccc(Br)cc1C(=O)Nc1cccc(F)c1
MIC (Mycobacterium avium [1]): 32 µM (≈ 14.3 µg/mL) | MIC (Mycobacterium avium [2]): 32 µM (≈ 14.3 µg/mL) | MIC [3]: 8 µM (≈ 3.57 µg/mL) | MIC [4]: 8 µM (≈ 3.57 µg/mL) | MIC50 [5]: 62.5 µM (≈ 27.9 µg/mL) | MIC50 [6]: 62.5 µM (≈ 27.9 µg/mL) | MIC50 (Lichtheimia corymbifera [7]): > 500 µM | MIC50 (Lichtheimia corymbifera [8]): > 500 µM | MIC50 (Aspergillus fumigatus [9]): > 500 µM | MIC50 (Aspergillus fumigatus [10]): > 500 µM | MIC80 (Trichosporon asahii [11]): > 500 µM | MIC80 (Trichosporon asahii [12]): > 500 µM | MIC80 (Pichia kudriavzevii [13]): > 500 µM | MIC80 (Pichia kudriavzevii [14]): > 500 µM | MIC80 (Candida albicans [15]): > 500 µM | MIC80 (Candida albicans [16]): > 500 µM | Activity (Nakaseomyces glabratus): inactive | Activity (Candida tropicalis): inactive | Activity (Pseudomonas aeruginosa): inactive | Activity (Klebsiella pneumoniae [17]): inactive | Activity (Klebsiella pneumoniae [18]): inactive | Activity (Escherichia coli): inactive | Activity (Enterococcus sp.): inactive | MIC95 [19]: 250 µM (≈ 112 µg/mL) | MIC95 [20]: 250 µM (≈ 112 µg/mL) | MIC95 (Staphylococcus aureus [21]): 250 µM (≈ 112 µg/mL) | MIC95 (Staphylococcus aureus [22]): 250 µM (≈ 112 µg/mL) | MIC95 (Staphylococcus aureus [23]): 250 µM (≈ 112 µg/mL) | MIC95 (Staphylococcus aureus [24]): 125 µM (≈ 55.8 µg/mL) | MIC (Mycobacterium kansasii [25]): 16 µM (≈ 7.14 µg/mL) | MIC (Mycobacterium kansasii [26]): 16 µM (≈ 7.14 µg/mL) | MIC (Mycobacterium kansasii [27]): 8 µM (≈ 3.57 µg/mL) | MIC (Mycobacterium kansasii [28]): 16 µM (≈ 7.14 µg/mL) | MIC (Mycobacterium kansasii [29]): 16 µM (≈ 7.14 µg/mL) | IC50 (HepG2): 5.54 µM | MIC (Mycobacterium kansasii [30]): 8 µM (≈ 3.57 µg/mL)
